Test results as given in ChEMBL document CHEMBL3286322, “Synthesis and anti-cholinesterase activity of new 7-hydroxycoumarin derivatives” (Eur J Med Chem, 2014).
Activity calls are given as the source filed them. The rule behind the calls is not given here.

What was measured:
[1] = Antioxidant activity assessed as ferric ion reducing activity using fe3+-TPTZ measured per gram of protein by FRAP assay; type: functional
Outline: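 Reducing power measured against a FRAP reagent prepared by mixing acetate buffer (pH 3.6), 10 mM TPTZ in 40 mM HCl, and 20 mM ferric chloride hexahydrate. Test compounds act as reductants, converting the ferric tripyridyl triazine complex to the blue ferrous form, which is read colorimetrically. The method follows Benzie and Strain.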

Acetylcholinesterase [2] = molecular target: T1, Acetylcholinesterase (Electrophorus electricus, UniProt O42275); assay: Inhibition of electric eel AChE using acetylthiocholine iodide as substrate by spectrophotometer analysis
Cholinesterase = Cholinesterase (Equus caballus, UniProt P81908); assay: Inhibition of equine serum BChE using butyrylthiocholine iodide as substrate by spectrophotometer analysis
Outline: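 Compound stocks were made in DMSO/ethanol (1:9) and diluted to final concentrations with 0.1 M potassium phosphate buffer, pH 8.0. IC50 values are mean ± SE of three independent experiments.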

[3] = Neuroprotective activity in rat PC12 cells assessed as inhibition H2O2-induced reduction of cell viability at 1 to 10 uM after 24 hrs by MTT assay; type: functional, cell-based; details: PC-12
Outline: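 PC12 cells differentiated with NGF (50 ng/ml) in serum-free medium for 5 days, until neurite outgrowth was seen by microscopy. Cells were pre-incubated with compound at 1, 5 or 10 for 3 h, then exposed to H2O2 (300). Viability was expressed relative to the H2O2-only group. A reference compound was run at 5.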

Acetylcholinesterase [4] = molecular target: T1, Acetylcholinesterase; assay: Inhibition of electric eel AChE using acetylthiocholine as substrate by Lineweavere-Burk plot
Outline: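 Compound stocks were made in DMSO/ethanol (1:9) and diluted in 0.1 M potassium phosphate buffer, pH 8.0. Initial AChE velocity was measured at inhibitor levels of 0, 0.64, 1.27 and 2.55 across varied acetylthiocholine concentrations. Inhibition type was read from a Lineweaver–Burk plot, and Ki was calculated from a secondary plot.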

[5] = Cytotoxicity against rat PC12 cells at 1 to 10 uM; type: cell-based; details: pc-12, 10 µM
[6] = Neuroprotective activity in rat PC12 cells assessed as inhibition H2O2-induced reduction of cell viability at 5 uM after 24 hrs by MTT assay; type: functional, cell-based; details: PC-12
Outline: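 PC12 cells were differentiated in serum-free medium with NGF (50 ng/ml) for 5 days until neurite outgrowth appeared. Cells were preincubated with compound at 1, 5 or 10 for 3 h, then challenged with H2O2 (300). Viability is expressed relative to the H2O2-treated group.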

T1 sequence (O42275 whole entry): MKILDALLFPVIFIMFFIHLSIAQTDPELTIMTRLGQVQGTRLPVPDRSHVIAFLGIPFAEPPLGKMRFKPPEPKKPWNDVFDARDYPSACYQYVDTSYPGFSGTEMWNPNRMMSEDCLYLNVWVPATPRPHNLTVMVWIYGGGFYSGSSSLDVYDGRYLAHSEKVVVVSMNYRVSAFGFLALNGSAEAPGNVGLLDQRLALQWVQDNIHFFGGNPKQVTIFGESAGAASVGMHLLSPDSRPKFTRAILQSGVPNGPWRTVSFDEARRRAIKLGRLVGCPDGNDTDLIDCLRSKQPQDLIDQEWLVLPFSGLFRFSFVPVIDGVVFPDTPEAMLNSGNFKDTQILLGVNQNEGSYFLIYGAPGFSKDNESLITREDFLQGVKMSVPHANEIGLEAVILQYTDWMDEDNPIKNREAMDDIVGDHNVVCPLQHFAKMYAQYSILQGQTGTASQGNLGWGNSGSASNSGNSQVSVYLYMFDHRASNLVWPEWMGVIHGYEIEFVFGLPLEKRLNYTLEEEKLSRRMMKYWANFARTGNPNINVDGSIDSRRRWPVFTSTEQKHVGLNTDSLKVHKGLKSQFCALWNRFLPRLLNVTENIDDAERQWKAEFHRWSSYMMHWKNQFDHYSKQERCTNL
Cholinesterase, sequence (P81908 whole entry): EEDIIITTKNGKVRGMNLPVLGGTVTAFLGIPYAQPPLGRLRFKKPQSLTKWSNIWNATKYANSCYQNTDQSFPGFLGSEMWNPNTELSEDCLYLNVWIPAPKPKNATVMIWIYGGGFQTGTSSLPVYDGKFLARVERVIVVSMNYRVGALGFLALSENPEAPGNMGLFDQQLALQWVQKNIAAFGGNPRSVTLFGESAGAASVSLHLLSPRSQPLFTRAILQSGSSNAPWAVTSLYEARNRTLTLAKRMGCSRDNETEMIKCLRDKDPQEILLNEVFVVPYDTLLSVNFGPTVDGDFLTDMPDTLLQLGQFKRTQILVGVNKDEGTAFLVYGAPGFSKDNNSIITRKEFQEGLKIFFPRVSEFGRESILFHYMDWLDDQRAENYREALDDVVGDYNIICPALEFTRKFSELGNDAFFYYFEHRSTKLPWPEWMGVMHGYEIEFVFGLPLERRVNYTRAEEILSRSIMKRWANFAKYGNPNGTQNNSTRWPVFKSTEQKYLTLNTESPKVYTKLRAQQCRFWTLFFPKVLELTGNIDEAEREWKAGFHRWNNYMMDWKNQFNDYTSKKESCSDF

Row | SMILES | Activity [1] | IC50 (Acetylcholinesterase [2]) | IC50 (Cholinesterase) | Activity [3] | Ki (Acetylcholinesterase [4]) | Activity [5] | Activity [6]
1 | O=C(CCCOc1ccc2ccc(=O)oc2c1)N1CCC(Cc2ccccc2)CC1 | 1.61 µmol | 6.9 µM | 387 µM | – | – | – | –
2 | O=C(COc1ccc2ccc(=O)oc2c1)N1CCN(c2ccccc2F)CC1 | 0.07 µmol | 34.5 µM | 86 µM | – | – | – | –
3 | O=C(CCCOc1ccc2ccc(=O)oc2c1)N1CCN(c2ccccc2F)CC1 | 0.15 µmol | 6.9 µM | 15 µM | – | – | – | –
4 | O=C(COc1ccc2ccc(=O)oc2c1)N1CCN(c2ccc(Cl)c(Cl)c2)CC1 | 2.01 µmol | 26.8 µM | 120 µM | – | – | – | –
5 | O=C(CCCOc1ccc2ccc(=O)oc2c1)N1CCN(c2ccccc2)CC1 | 1.13 µmol | 3.43 µM | 120 µM | – | – | – | –
6 | O=C(COc1ccc2ccc(=O)oc2c1)NC1CCN(Cc2ccccc2)CC1 | 0.06 µmol | 1.6 µM | 42 µM | Active | 1320 nM | Non-toxic | –
7 | O=c1c(O)c(-c2ccc(O)c(O)c2)oc2cc(O)cc(O)c12 | 10.8 µmol | – | – | – | – | – | Active
8 | O=C(COc1ccc2ccc(=O)oc2c1)N1CCN(c2ccccc2)CC1 | 1.94 µmol | 33 µM | 50 µM | – | – | – | –
9 | Cc1cc(=O)oc2cc(OCCCC(=O)N3CCN(c4ccccc4)CC3)ccc12 | 0.07 µmol | 20.8 µM | 68 µM | – | – | – | –
10 | O=C1O[C@H]([C@@H](O)CO)C(O)=C1O | 7.26 µmol | – | – | – | – | – | –
11 | Cc1cc(=O)oc2cc(OCCCC(=O)N3CCC(O)(c4ccc(Br)cc4)CC3)ccc12 | 0.06 µmol | 34.6 µM | 141 µM | – | – | – | –
12 | O=C(CCCOc1ccc2ccc(=O)oc2c1)N1CCN(c2ccc(F)cc2)CC1 | 1.37 µmol | 50 µM | 75 µM | – | – | – | –
13 | O=C(COc1ccc2ccc(=O)oc2c1)N1CCC(Cc2ccccc2)CC1 | 0.05 µmol | 9.8 µM | 46 µM | – | – | – | –
14 | Cc1cc(=O)oc2cc(OCCCC(=O)N3CCN(c4ccc(F)cc4)CC3)ccc12 | 0.08 µmol | 41.6 µM | 24 µM | – | – | – | –
15 | Cc1cc(=O)oc2cc(OCCCC(=O)N3CCN(c4ccccc4O)CC3)ccc12 | 2.01 µmol | 6.2 µM | 184 µM | – | – | – | –
16 | O=C(CCCOc1ccc2ccc(=O)oc2c1)N1CCN(c2ccc(Cl)c(Cl)c2)CC1 | 0.78 µmol | 26 µM | 80 µM | – | – | – | –
17 | Cc1cc(=O)oc2cc(OCCCC(=O)N3CCN(c4ccccc4F)CC3)ccc12 | 0.1 µmol | 16.4 µM | 29 µM | – | – | – | –
18 | O=C(CCCOc1ccc2ccc(=O)oc2c1)N1CCC(O)(c2ccc(Br)cc2)CC1 | 0.03 µmol | 73 µM | 180 µM | – | – | – | –
19 | O=C(CCCOc1ccc2ccc(=O)oc2c1)N1CCN(c2ccccc2O)CC1 | 2.82 µmol | 7 µM | 280 µM | – | – | – | –
20 | Cc1cc(=O)oc2cc(OCCCC(=O)N3CCN(c4ccc(Cl)c(Cl)c4)CC3)ccc12 | 0.05 µmol | 4.38 µM | 250 µM | – | – | – | –
21 | COc1ccc(CCNC(=O)COc2ccc3ccc(=O)oc3c2)cc1OC | 5.43 µmol | 74 µM | 163 µM | – | – | – | –
